Measured values: ChEMBL document CHEMBL1128278, “Design, synthesis, and structure--activity relationship studies for a new imidazole series of J774 macrophage specific acyl-CoA:cholesterol acyltransferase (ACAT) inhibitors” (J Med Chem, 1995)
pIC50: −log10 of the molar value.

Key:
[1] = target: T1, Sterol O-acyltransferase 1 (Rattus norvegicus, UniProt O70536); experiment: Concentration required to inhibit 50% activity of Acyl coenzyme A:cholesterol acyltransferase 1 in vitro using rat liver microsome.; format: microsomes; conditions: for pIC50: read-out: IC50
T1 sequence (O70536 whole entry): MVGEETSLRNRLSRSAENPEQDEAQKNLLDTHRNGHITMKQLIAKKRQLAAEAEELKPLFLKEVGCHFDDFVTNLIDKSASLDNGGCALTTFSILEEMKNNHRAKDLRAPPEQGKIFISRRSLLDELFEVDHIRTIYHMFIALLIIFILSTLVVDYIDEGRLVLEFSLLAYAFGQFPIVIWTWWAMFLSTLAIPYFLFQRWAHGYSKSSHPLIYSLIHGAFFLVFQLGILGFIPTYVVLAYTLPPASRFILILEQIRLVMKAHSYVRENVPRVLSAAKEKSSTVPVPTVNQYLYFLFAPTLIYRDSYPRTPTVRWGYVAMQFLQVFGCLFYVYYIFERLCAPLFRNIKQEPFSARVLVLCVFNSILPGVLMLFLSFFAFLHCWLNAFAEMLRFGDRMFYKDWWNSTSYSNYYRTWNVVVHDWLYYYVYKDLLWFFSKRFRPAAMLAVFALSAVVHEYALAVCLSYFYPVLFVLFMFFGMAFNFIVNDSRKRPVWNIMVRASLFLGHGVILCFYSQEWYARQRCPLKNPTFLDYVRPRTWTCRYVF
In short: (§1)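 Rat liver microsomes; ACAT activity read as [14C]cholesteryl oleate formed from [14C]oleoyl-CoA (pmol/min/mg). Inhibitors added in 5 µL DMSO. Duplicate assays with at least four inhibitor concentrations bracketing the IC50; IC50 is the concentration giving 50% inhibition of ACAT activity. Average range of replicates ±17%.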

[2] = Acyl coenzyme A:cholesterol acyltransferase inhibition in cell culture measured in murine J774 macrophages.
[3] = Acyl coenzyme A:cholesterol acyltransferase inhibition in cell culture measured in murine IC-21 macrophages.
[4] = Acyl coenzyme A:cholesterol acyltransferase activity was determined in J774 macrophages by measuring the formation of labeled cholesteryl oleate (pmol/midmg) from [14C]oleoyl-CoA; format: functional
In short: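 J774 cells grown in high-glucose DMEM with 10% FBS at 37 °C, 6% CO2, then harvested for microsome preparation. ACAT activity in these microsomes measured as in the hepatic assay, as [14C]cholesteryl oleate formed from [14C]oleoyl-CoA, with inhibitors in DMSO. IC50 taken as the concentration giving 50% inhibition.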

[5] = tested on: J774; experiment: Concentration required to inhibit 50% activity of J774 macrophage cholesterol esterification; format: functional, cell-based; conditions: Mus musculus
In short: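 Intact J774A.1 cells, seeded at 3 x 10^4 cells/cm2 and grown 36 h, then loaded 17 h with ac-LDL in 10% FBS-DMEM. Inhibitors in DMSO (1.0% final) for 4 h, with [14C]oleate–BSA for the last 2 h. Cholesteryl ester separated by TLC and counted (nmol/h/mg Lowry protein).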

[6] = target: T1, Sterol O-acyltransferase 1; experiment: ACAT activity was determined in rat hepatic microsomes by measuring the formation of labeled cholesteryl oleate (pmol/midmg) from [14C]oleoyl-CoA; format: functional, Liver; in short: as §1

pIC50 [1]	pIC50 [2]	SMILES	also measured
6.85	7.10	CCCCCCCN(CCCCCSc1nc(-c2ccc(OC)cc2)c(-c2ccc(OC)cc2)[nH]1)C(=O)Nc1ccc(F)cc1F	–
6.70	6.35	CCCCCCCN(CCCCCSc1nc(-c2ccco2)c(-c2ccco2)[nH]1)C(=O)Nc1ccc(F)cc1F	–
7.70	6.19	CCCCCCCN(CCCCCSc1nc(C2CCCCC2)c(C2CCCCC2)[nH]1)C(=O)Nc1ccc(F)cc1F	–
6.46	5.68	CCCCCCCN(CCCCCSc1nc(-c2ccccc2OC)c(-c2ccccc2OC)[nH]1)C(=O)Nc1ccc(F)cc1F	–
7.30	7.10	CCCCCCCN(CCCCCSc1nc(-c2ccc(N(C)C)cc2)c(-c2ccc(N(C)C)cc2)[nH]1)C(=O)Nc1ccc(F)cc1F	–
5.62	5.32	CCCCCCCN(CCCCCSc1nc(-c2ccc(O)cc2)c(-c2ccc(O)cc2)[nH]1)C(=O)Nc1ccc(F)cc1F	–
6.77	5.83	CCCCCCCN(CCN(C)CCSc1nc(-c2ccccc2)c(-c2ccccc2)[nH]1)C(=O)Nc1ccc(F)cc1F	–
6.00	5.65	CCCCCCCN(CCCCCSc1nc(-c2ccccn2)c(-c2ccccn2)[nH]1)C(=O)Nc1ccc(F)cc1F	–
6.80	8.40	CCCCCCCN(CCCCCSc1nc(-c2ccc(OC)cc2)c(-c2ccc(OC)cc2)[nH]1)C(=O)NC(C)C	–
7.70	6.19	CCCCCCCN(CCCCCSc1nc(C(C)C)c(C(C)C)[nH]1)C(=O)Nc1ccc(F)cc1F	–
7.52	6.08	CCCCCCCN(CCCCCSc1nc2c([nH]1)-c1ccccc1OCOc1ccccc1-2)C(=O)Nc1ccc(F)cc1F	–
7.10	6.54	CCCCCCCN(CCCCCSc1nc(-c2ccc(C)cc2)c(-c2ccc(C)cc2)[nH]1)C(=O)Nc1ccc(F)cc1F	–
7.10	5.40	CCCCCCCN(CCOCCSc1nc(-c2ccccc2)c(-c2ccccc2)[nH]1)C(=O)Nc1ccc(F)cc1F	–
7.40	5.46	CCCCCCCN(CCCCCSc1nc(-c2ccc(F)cc2)c(-c2ccc(F)cc2)[nH]1)C(=O)Nc1ccc(F)cc1F	–
7.15	5.76	CCCCOCCN(CCCCCSc1nc(-c2ccccc2)c(-c2ccccc2)[nH]1)C(=O)Nc1ccc(F)cc1F	–
4.40	4.60	CCCCCCCN(CCCCCSc1nc(-c2ccc(C(F)(F)F)cc2)c(-c2ccc(C(F)(F)F)cc2)[nH]1)C(=O)Nc1ccc(F)cc1F	–
7.22	5.76	CCCCCCCN(CCCCCSc1nc2c([nH]1)-c1ccccc1Oc1ccccc1-2)C(=O)Nc1ccc(F)cc1F	–
7.22	6.03	CCCCCCCN(CCCCCSc1nc(-c2cccs2)c(-c2cccs2)[nH]1)C(=O)Nc1ccc(F)cc1F	–
7.40	6.44	CCCCCCCN(CCCCCSc1nc(-c2cccc(OC)c2)c(-c2cccc(OC)c2)[nH]1)C(=O)Nc1ccc(F)cc1F	–
7.22	5.57	CCCCCCCN(CCCCCSc1nc(CCC)c(CCC)[nH]1)C(=O)Nc1ccc(F)cc1F	–
< 4.30	5.69	CCCCCCCN(CCCCCSc1nc(-c2ccc(S(C)(=O)=O)cc2)c(-c2ccc(S(C)(=O)=O)cc2)[nH]1)C(=O)Nc1ccc(F)cc1F	–
7.15	7.30	CCCCCCCN(CCCCCSc1nc(-c2ccc(SC)cc2)c(-c2ccc(SC)cc2)[nH]1)C(=O)Nc1ccc(F)cc1F	–
–	6.00	CCCCCCCN(CCCCCSc1nc(-c2ccccc2)c(-c2ccccc2)[nH]1)C(=O)Nc1ccc(F)cc1F [LECIMIBIDE]	pIC50 [4]: 7.60; pIC50 [5]: 6.00

Continued, compound first:

SMILES	pIC50 [1]	pIC50 [2]	also measured
CCOCCOCCN(CCCCCSc1nc(-c2ccccc2)c(-c2ccccc2)[nH]1)C(=O)Nc1ccc(F)cc1F	7.30	5.40	–
CCCCCCCN(CCCCCSc1nc(-c2ccc(OC)cc2)c(-c2ccc(OC)cc2)[nH]1)C(=O)Oc1ccccc1	6.19	7.49	–
CC(C)NC(=O)N(CCN(C)CCSc1nc(-c2ccccc2)c(-c2ccccc2)[nH]1)CCN1CCOCC1	6.46	5.20	–
O=C(Nc1ccc(F)cc1F)N(CCCCCSc1nc(-c2ccccc2)c(-c2ccccc2)[nH]1)CCOCCO	7.40	5.17	–
CCCCCCCN(CCCCCSc1nc(-c2ccc(N(C)C)cc2)c(-c2ccc(N(C)C)cc2)[nH]1)C(=O)CC1CCCCC1	7.30	7.80	–
COCCOCCN(CCCCCSc1nc(-c2ccc(N(C)C)cc2)c(-c2ccc(N(C)C)cc2)[nH]1)C(=O)NC(C)C	–	5.12	IC50 [1]: Not Active
CCOCCOCCN(CCCCCSc1nc(-c2ccc(SC)cc2)c(-c2ccc(SC)cc2)[nH]1)C(=O)NC(C)C	6.55	7.40	–
CCCCCCCN(CCCCCSc1nc(-c2ccc(N(C)C)cc2)c(-c2ccc(N(C)C)cc2)[nH]1)C(=O)Oc1ccccc1	6.92	7.22	–
COCCOCCN(CCCCCSc1nc(-c2ccc(OC)cc2)c(-c2ccc(OC)cc2)[nH]1)C(=O)NC(C)C	6.30	6.44	–
CN(CCSc1nc(-c2ccccc2)c(-c2ccccc2)[nH]1)CCN(CCN1CCOCC1)C(=O)Nc1ccc(F)cc1F	6.62	5.56	–
CCCCN(C)CCN(CCOCCSc1nc(-c2ccc(OC)cc2)c(-c2ccc(OC)cc2)[nH]1)C(=O)Nc1ccc(F)cc1F	5.82	–	pIC50 [3]: 6.20
CCCCCCCN(CCCCCSc1nc(-c2ccc(OC)cc2)c(-c2ccc(OC)cc2)[nH]1)C(=O)CC1CCCCC1	7.96	7.54	–
CC(C)NC(=O)N(CCCCCSc1nc(-c2ccccc2)c(-c2ccccc2)[nH]1)CCOCCO	7.05	5.16	–
COc1ccc(-c2nc(SCCCCCN(CCCCCO)C(=O)NC(C)C)[nH]c2-c2ccc(OC)cc2)cc1	–	6.00	–
CCN(CC)CCN(CCCCCSc1nc(-c2ccccc2)c(-c2ccccc2)[nH]1)C(=O)Nc1ccc(F)cc1F	7.10	5.66	–
CCN(CC)CCN(CCCCCSc1nc(-c2ccccc2)c(-c2ccccc2)[nH]1)C(=O)NC(C)C	6.18	6.24	–
CCCCCCCN(CCOCCSc1nc(-c2ccccc2)c(-c2ccccc2)[nH]1)C(=O)NC(C)C	6.72	6.00	–
COc1ccc(-c2nc(SCCCCCN(CCOCCO)C(=O)Nc3ccc(F)cc3F)[nH]c2-c2ccc(OC)cc2)cc1	6.64	6.08	–
COc1ccc(-c2nc(SCCCCCN(CCN3CCOCC3)C(=O)Nc3ccc(F)cc3F)[nH]c2-c2ccc(OC)cc2)cc1	6.57	5.87	–
CCCCCCCN(CCOCCSc1nc(-c2ccc(OC)cc2)c(-c2ccc(OC)cc2)[nH]1)C(=O)NC(C)C	6.07	6.47	–
CCCCCCCN(CCOCCSc1nc(-c2ccc(OC)cc2)c(-c2ccc(OC)cc2)[nH]1)C(=O)Nc1ccc(F)cc1F	5.64	6.30	–
CCCCCCCN(CCCCCSc1nc(-c2ccc(N(C)C)cc2)c(-c2ccc(N(C)C)cc2)[nH]1)C(=O)NC(C)C	7.10	8.52	pIC50 [4]: 9.22; pIC50 [5]: 8.40; pIC50 [6]: 7.10
COCCOCCN(CCCCCSc1nc(-c2ccc(OC)cc2)c(-c2ccc(OC)cc2)[nH]1)C(=O)Nc1ccc(F)cc1F	6.47	6.60	–
CCCCOCCN(CCCCCSc1nc(-c2ccccc2)c(-c2ccccc2)[nH]1)C(=O)NC(C)C	6.72	6.08	–
CCOCCOCCN(CCCCCSc1nc(-c2ccccc2)c(-c2ccccc2)[nH]1)C(=O)NC(C)C	7.52	5.52	–
COc1ccc(-c2nc(SCCCOCCN(CCOCCO)C(=O)NC(C)C)[nH]c2-c2ccc(OC)cc2)cc1	6.32	5.62	–
O=C(Nc1ccc(F)cc1F)N(CCCCCSc1nc(-c2ccccc2)c(-c2ccccc2)[nH]1)CCN1CCOCC1	7.15	6.06	–
CCCCCCCN(CCN(C)CCSc1nc(-c2ccccc2)c(-c2ccccc2)[nH]1)C(=O)NC(C)C	6.59	5.62	–
